In ChEMBL document CHEMBL1134845, “Syntheses and biological activities of a novel group of steroidal derived inhibitors for human Cdc25A protein phosphatase” (J Med Chem, 2001):

What was measured:
[1] = target: T1, M-phase inducer phosphatase 1 (Homo sapiens, UniProt P30304); experiment: (§1) Inhibitory activity tested against cell division cycle 25A (assay using fluorescein diphosphate (FDP) as substrate)
T1 sequence (P30304 whole entry): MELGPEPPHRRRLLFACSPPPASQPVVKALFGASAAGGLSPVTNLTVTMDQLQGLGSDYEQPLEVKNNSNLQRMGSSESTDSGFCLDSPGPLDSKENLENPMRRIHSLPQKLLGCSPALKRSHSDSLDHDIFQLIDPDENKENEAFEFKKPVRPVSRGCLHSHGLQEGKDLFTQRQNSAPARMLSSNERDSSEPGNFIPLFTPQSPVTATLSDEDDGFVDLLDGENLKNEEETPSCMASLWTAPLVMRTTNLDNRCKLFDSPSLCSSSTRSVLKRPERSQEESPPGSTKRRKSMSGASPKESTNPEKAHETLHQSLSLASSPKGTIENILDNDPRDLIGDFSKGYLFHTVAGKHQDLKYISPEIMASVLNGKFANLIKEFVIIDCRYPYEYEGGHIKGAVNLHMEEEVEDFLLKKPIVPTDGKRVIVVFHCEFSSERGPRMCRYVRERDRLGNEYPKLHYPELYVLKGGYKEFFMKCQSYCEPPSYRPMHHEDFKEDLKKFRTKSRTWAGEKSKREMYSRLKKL
Method in brief: (§2)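 Recombinant human GST-Cdc25A fusion protein, each batch calibrated so that FDP was dephosphorylated linearly over 20 min. Fluorescein diphosphate was the substrate. Reactions ran 15 min at 25 °C in the dark and were stopped with sodium orthovanadate. IC50 came from at least two independent runs, each in triplicate.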

[2] = target: T2, M-phase inducer phosphatase 1 (Homo sapiens) (UniProt P30304); experiment: as §1; conditions: concentration not given here
T2 sequence (whole entry): T1 sequence (P30304 whole entry)
Method in brief: as §2, with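 “orthovanadate. Fluorescein monophosphate was read at 485 nm excitation and 530 nm emission.” for “orthovanadate.”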

Row | SMILES | IC50 [1] [µM] | inhibition [2] [%]
1 | CC(C)CCC[C@@H](C)[C@H]1CC[C@H]2[C@@H]3CC[C@H]4C[C@@H](OC(=S)SCC(=O)O)CC[C@]4(C)[C@H]3CC[C@]12C | 0.9 | –
2 | CC(C)CCC[C@@H](C)[C@H]1CC[C@H]2[C@@H]3CC[C@H]4C[C@@H](O/C(S)=N\c5cccc6ccccc56)CC[C@]4(C)[C@H]3CC[C@]12C | – | 19
3 | CC(=O)OC1CC[C@](C)([C@H]2CC[C@]3(C)[C@@H]([C@H](C)CCCC(C)C)CC[C@H]3[C@@H]2CC(=O)O)C(=O)C1 (stereo partly specified) | 9.3 | –
4 | CC(C)CCC[C@@H](C)[C@H]1CC[C@H]2[C@@H]3CC[C@H]4C[C@@H](OC(=S)SCC(=O)c5ccccc5)CC[C@]4(C)[C@H]3CC[C@]12C | > 100 | –
5 | COC(CC#N)CC[C@@]1(C)OC(=O)C[C@H]2[C@@H]3CC[C@H]([C@H](C)CCCC(C)C)[C@@]3(C)CC[C@@H]21 (stereo partly specified) | 10.5 | –

Further lines, results first:

Row | IC50 [1] [µM] | inhibition [2] [%] | SMILES
6 | 0.7 | – | CC(C)CCC[C@@H](C)[C@H]1CC[C@H]2[C@@H]3CC[C@H]4C[C@@H](OCC(=O)O)CC[C@]4(C)[C@H]3CC[C@]12C
7 | 2.4 | – | C/C(=C/CCCC#N)[C@H]1CC[C@]2(C)[C@@H](C(C)CCCC(C)C)CC[C@H]2[C@@H]1CC(=O)O (stereo partly specified)
8 | 9.5 | – | CC(C)CCC[C@@H](C)[C@H]1CC[C@H]2[C@H](CC(=O)O)[C@@H]([C@@]3(C)CCC=CC3=O)CC[C@]12C
9 | – | 18 | CC(C)CCC[C@@H](C)[C@H]1CC[C@H]2[C@@H]3CC[C@H]4C[C@@H](OC(=O)Nc5ccccc5)CC[C@]4(C)[C@H]3CC[C@]12C
10 | > 100 | – | CCOC(=O)CSC(=S)O[C@H]1CC[C@@]2(C)[C@@H](CC[C@@H]3[C@@H]2CC[C@]2(C)[C@@H]([C@H](C)CCCC(C)C)CC[C@@H]32)C1
11 | – | 16 | CC(C)CCC[C@@H](C)[C@H]1CC[C@H]2[C@@H]3CC[C@H]4CC(NCCCC(=O)O)CC[C@]4(C)[C@H]3CC[C@]12C (stereo partly specified)
